Columns and labels:
Mycobacterium avium [1] = experiment: Antituberculosis activity against Mycobacterium avium JTC48627 isolated from bison fecal sample assessed as minimum drug level required for inhibition by MGIT 960 susceptibility test; type: functional, Feces
How it was run: (§1)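 10^5 to 10^6 CFU from single-cell suspensions inoculated in duplicate into MGIT ParaTB medium with supplement and egg yolk. Drugs were at final 0.5–64.0 μg/ml, with 128.0 μg/ml added for some strains. Tubes were incubated at 37°C in MGIT 960. Inhibition is the lowest concentration giving a time to detection longer than a drug-free 1:100 inoculum control. Killing is no positive signal through 56 days.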

Mycobacterium avium [2] = experiment: Antituberculosis activity against Mycobacterium avium JTC48627 isolated from bison fecal sample assessed as minimum drug level required for killing within 15 days by MGIT 960 susceptibility test; type: functional, Feces
[3] = test system: Mycobacterium avium subsp. paratuberculosis; experiment: Antituberculosis activity against Mycobacterium paratuberculosis B238 isolated from bovine assessed as minimum drug level required for inhibition by MGIT 960 susceptibility test; type: functional; how it was run: as §1
Enterococcus faecalis [4] = experiment: Antituberculosis activity against Enterococcus faecalis ATCC 29212 isolated from human urine assessed as minimum drug level required for killing after 56 days by MGIT 960 susceptibility test; type: functional
Mycolicibacterium phlei [5] = experiment: Antituberculosis activity against Mycobacterium phlei ATCC 11758 assessed as minimum drug level required for inhibition by MGIT 960 susceptibility test; type: functional
How it was run: (§2)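 MGIT ParaTB tubes were supplemented with egg yolk and inoculated in duplicate with 10^5 to 10^6 CFU from single-cell suspensions. Thiopurines were dissolved in 0.05 M NaOH in 10 mM PBS and tested at final 0.5 to 64.0 μg/ml, with 128.0 μg/ml added for some strains. Tubes ran at 37°C in the MGIT 960. The value is the lowest concentration giving a time-to-detection longer than a drug-free 1:100 inoculum control.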

[6] = test system: Mycobacterium avium subsp. paratuberculosis; experiment: Antituberculosis activity against Mycobacterium paratuberculosis B244 isolated from bovine assessed as minimum drug level required for inhibition by MGIT 960 susceptibility test; type: functional; how it was run: as §1
[7] = test system: Mycobacterium avium subsp. paratuberculosis; experiment: Antituberculosis activity against Mycobacterium paratuberculosis B213 isolated from bovine assessed as minimum drug level required for inhibition by MGIT 960 susceptibility test; type: functional; how it was run: as §1
[8] = test system: Mycolicibacterium smegmatis; experiment: Antituberculosis activity against Mycobacterium smegmatis ATCC 14468 assessed as minimum drug level required for inhibition by MGIT 960 susceptibility test; type: functional; how it was run: as §2
Mycobacterium avium [9] = experiment: Antituberculosis activity against Mycobacterium avium ATCC 25291 isolated from chicken assessed as minimum drug level required for inhibition by MGIT 960 susceptibility test; type: functional; how it was run: as §1
[10] = test system: Mycobacterium avium subsp. paratuberculosis; experiment: Antituberculosis activity against Mycobacterium paratuberculosis B244 isolated from bovine assessed as minimum drug level required for killing after 56 days by MGIT 960 susceptibility test; type: functional; how it was run: as §1
Mycobacterium avium [11] = experiment: Antituberculosis activity against Mycobacterium avium ATCC 35712 isolated from chicken assessed as minimum drug level required for inhibition by MGIT 960 susceptibility test; type: functional; how it was run: as §1
[12] = test system: Mycobacterium avium subsp. paratuberculosis; experiment: Antituberculosis activity against Mycobacterium paratuberculosis B213 isolated from bovine assessed as minimum drug level required for killing after 56 days by MGIT 960 susceptibility test; type: functional; how it was run: as §1
[13] = test system: Mycobacterium avium subsp. paratuberculosis; experiment: Antituberculosis activity against Mycobacterium paratuberculosis B238 isolated from bovine assessed as minimum drug level required for killing after 56 days by MGIT 960 susceptibility test; type: functional; how it was run: as §1
[14] = test system: Mycobacterium avium subsp. paratuberculosis; experiment: Antituberculosis activity against Mycobacterium paratuberculosis JTC303 isolated from bovine assessed as minimum drug level required for inhibition by MGIT 960 susceptibility test; type: functional; how it was run: as §1
Mycobacterium avium [15] = experiment: Antituberculosis activity against Mycobacterium avium JTC981 isolated from bongo fecal sample assessed as minimum drug level required for killing within 15 days by MGIT 960 susceptibility test; type: functional, Feces
[16] = test system: Mycobacterium avium subsp. paratuberculosis; experiment: Antituberculosis activity against Mycobacterium paratuberculosis B236 isolated from bovine assessed as minimum drug level required for killing after 56 days by MGIT 960 susceptibility test; type: functional; how it was run: as §1
Mycolicibacterium phlei [17] = experiment: Antituberculosis activity against Mycobacterium phlei ATCC 11758 assessed as minimum drug level required for killing after 56 days by MGIT 960 susceptibility test; type: functional
How it was run: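 Duplicate MGIT ParaTB tubes with egg yolk and supplement received 10^5 to 10^6 CFU and thiopurine (in 0.05 M NaOH/10 mM PBS) at final 0.5 to 64.0 μg/ml, plus 128.0 μg/ml for some strains. Tubes were incubated at 37°C in the MGIT 960. The value is the minimum concentration whose tubes never signalled positive by 56 days.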

Escherichia coli [18] = experiment: Antituberculosis activity against Escherichia coli ATCC 25922 clinical isolate assessed as minimum drug level required for killing after 56 days by MGIT 960 susceptibility test; type: functional
[19] = test system: Mycobacterium avium subsp. paratuberculosis; experiment: Antituberculosis activity against Mycobacterium paratuberculosis UCF-5 isolated from Crohn's disease patient assessed as minimum drug level required for killing after 56 days by MGIT 960 susceptibility test; type: functional; how it was run: as §1
[20] = test system: Mycobacterium avium subsp. paratuberculosis; experiment: Antituberculosis activity against Mycobacterium paratuberculosis UCF-7 isolated from Crohn's disease patient assessed as minimum drug level required for killing after 56 days by MGIT 960 susceptibility test; type: functional; how it was run: as §1
[21] = test system: Mycobacterium avium subsp. paratuberculosis; experiment: Antituberculosis activity against Mycobacterium paratuberculosis B236 isolated from bovine assessed as minimum drug level required for inhibition by MGIT 960 susceptibility test; type: functional; how it was run: as §1
Mycobacterium avium [22] = experiment: Antituberculosis activity against Mycobacterium avium WSLH1544 isolated from water assessed as minimum drug level required for killing within 15 days by MGIT 960 susceptibility test; type: functional
Escherichia coli [23] = experiment: Antituberculosis activity against Escherichia coli ATCC 25922 clinical isolate assessed as minimum drug level required for inhibition by MGIT 960 susceptibility test; type: functional
[24] = test system: Mycobacterium avium subsp. paratuberculosis; experiment: Antituberculosis activity against Mycobacterium paratuberculosis UCF-4 isolated from Crohn's disease patient assessed as minimum drug level required for inhibition by MGIT 960 susceptibility test; type: functional; how it was run: as §1
[25] = test system: Mycobacterium avium subsp. paratuberculosis; experiment: Antituberculosis activity against Mycobacterium paratuberculosis UCF-5 isolated from Crohn's disease patient assessed as minimum drug level required for inhibition by MGIT 960 susceptibility test; type: functional; how it was run: as §1
[26] = test system: Mycobacterium avium subsp. paratuberculosis; experiment: Antituberculosis activity against Mycobacterium paratuberculosis JTC303 isolated from bovine assessed as minimum drug level required for killing after 56 days by MGIT 960 susceptibility test; type: functional; how it was run: as §1
[27] = test system: Mycobacterium avium subsp. paratuberculosis; experiment: Antituberculosis activity against Mycobacterium paratuberculosis UCF-4 isolated from Crohn's disease patient assessed as minimum drug level required for killing after 56 days by MGIT 960 susceptibility test; type: functional; how it was run: as §1
[28] = test system: Mycolicibacterium smegmatis; experiment: Antituberculosis activity against Mycobacterium smegmatis ATCC 14468 assessed as minimum drug level required for killing after 56 days by MGIT 960 susceptibility test; type: functional; how it was run: as §1
Mycobacterium avium [29] = experiment: Antituberculosis activity against Mycobacterium avium JTC981 isolated from bongo fecal sample assessed as minimum drug level required for inhibition by MGIT 960 susceptibility test; type: functional, Feces; how it was run: as §1
[30] = test system: Mycobacterium avium subsp. paratuberculosis; experiment: Antituberculosis activity against Mycobacterium paratuberculosis ATCC 19698 isolated from bovine assessed as lowest drug level required for killing by MGIT 960 susceptibility test; type: functional
How it was run: (§3)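 M. paratuberculosis ATCC 19698 at 10^6 CFU per MGIT ParaTB tube in duplicate, drugs at final 1.0–64.0 μg/ml, 37°C in MGIT 960. Inhibition is the lowest concentration whose time to detection exceeds the 1:100 diluted-inoculum solvent control. No detectable growth means the tube never signals positive through 56 days.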

Mycobacterium avium [31] = experiment: Antituberculosis activity against Mycobacterium avium 104 isolated from AIDS patient assessed as minimum drug level required for killing within 15 days by MGIT 960 susceptibility test; type: functional
Mycobacterium avium [32] = experiment: Antituberculosis activity against Mycobacterium avium EPA3 isolated from water assessed as minimum drug level required for killing within 15 days by MGIT 960 susceptibility test; type: functional
Mycobacterium avium [33] = experiment: Antituberculosis activity against Mycobacterium avium ATCC 25291 isolated from chicken assessed as minimum drug level required for killing within 15 days by MGIT 960 susceptibility test; type: functional
[34] = test system: Mycobacterium avium subsp. paratuberculosis; experiment: Antituberculosis activity against Mycobacterium paratuberculosis UCF-8 isolated from Crohn's disease patient assessed as minimum drug level required for inhibition by MGIT 960 susceptibility test; type: functional; how it was run: as §1
Enterococcus faecalis [35] = experiment: Antituberculosis activity against Enterococcus faecalis ATCC 29212 isolated from human urine assessed as minimum drug level required for inhibition by MGIT 960 susceptibility test; type: functional
[36] = test system: Mycobacterium avium subsp. paratuberculosis; experiment: Antituberculosis activity against Mycobacterium paratuberculosis UCF-7 isolated from Crohn's disease patient assessed as minimum drug level required for inhibition by MGIT 960 susceptibility test; type: functional; how it was run: as §1
Mycobacterium avium [37] = experiment: Antituberculosis activity against Mycobacterium avium 104 isolated from AIDS patient assessed as minimum drug level required for inhibition by MGIT 960 susceptibility test; type: functional; how it was run: as §1
[38] = test system: Mycobacterium avium subsp. paratuberculosis; experiment: Antituberculosis activity against Mycobacterium paratuberculosis ATCC 19698 isolated from bovine assessed as lowest drug level producing inhibition at 10^6 CFU of inoculum by agar counting method; type: functional
How it was run: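 ATCC 19698 at 10^6 CFU was exposed to drug (1.0–64.0 μg/ml) in MGIT ParaTB medium at 37°C. Aliquots taken at 3 and 5 days were centrifuged, resuspended in PBS and declumped with glass beads. Serial dilutions were plated in quadruplicate on 7H10/OADC/mycobactin J and counted after 8 weeks. Inhibition is the lowest concentration giving a 2 log10 (99%) CFU reduction.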

[39] = test system: Mycobacterium avium subsp. paratuberculosis; experiment: Antituberculosis activity against Mycobacterium paratuberculosis ATCC 19698 isolated from bovine assessed as minimum drug level resulting in no detectable growth at 10^6 CFU of inoculum after 56 days by MGIT 960 susceptibility test; type: functional; how it was run: as §3
[40] = test system: Mycobacterium avium subsp. paratuberculosis; experiment: Antituberculosis activity against Mycobacterium paratuberculosis ATCC 19698 isolated from bovine assessed as lowest drug level producing inhibition at 10^6 CFU of inoculum by MGIT 960 susceptibility test; type: functional; how it was run: as §3

For `Cn1cnc([N+](=O)[O-])c1Sc1ncnc2[nH]cnc12` [AZATHIOPRINE], the Activity (Mycobacterium avium [1]) was 64 µg/mL, the Activity (Mycobacterium avium [2]) was over 64 µg/mL and the Activity [3] was 16 µg/mL. It also gave an Activity (Enterococcus faecalis [4]) of over 128 µg/mL, an Activity (Mycolicibacterium phlei [5]) of 2 µg/mL and an Activity [6] of 8 µg/mL. The Activity [7] was 8 µg/mL, the Activity [8] was over 128 µg/mL and the Activity (Mycobacterium avium [9]) was over 64 µg/mL. The Activity [10] was over 32 µg/mL, the Activity (Mycobacterium avium [11]) was over 64 µg/mL and the Activity [12] was over 32 µg/mL. For the same compound, the Activity [13] was over 32 µg/mL, the Activity [14] was 2 µg/mL and the Activity (Mycobacterium avium [15]) was over 64 µg/mL. The Activity [16] was over 32 µg/mL, the Activity (Mycolicibacterium phlei [17]) was 32 µg/mL and the Activity (Escherichia coli [18]) was over 128 µg/mL. It also gave an Activity [19] of over 32 µg/mL, an Activity [20] of 16 µg/mL and an Activity [21] of 8 µg/mL. For the same compound, the Activity (Mycobacterium avium [22]) was over 64 µg/mL, the Activity (Escherichia coli [23]) was over 128 µg/mL and the Activity [24] was 4 µg/mL. It also gave an Activity [25] of 2 µg/mL, an Activity [26] of over 32 µg/mL and an Activity [27] of over 32 µg/mL. For the same compound, the Activity [28] was over 128 µg/mL, the Activity (Mycobacterium avium [29]) was over 64 µg/mL and the Activity [30] was 16 µg/mL. For the same compound, the Activity (Mycobacterium avium [31]) was over 64 µg/mL, the Activity (Mycobacterium avium [32]) was over 64 µg/mL and the Activity (Mycobacterium avium [33]) was over 64 µg/mL. The Activity [34] was 2 µg/mL, the Activity (Enterococcus faecalis [35]) was over 128 µg/mL and the Activity [36] was 1 µg/mL. It also gave an Activity (Mycobacterium avium [37]) of over 64 µg/mL.

Work on `CO[C@H]1/C=C/O[C@@]2(C)Oc3c(C)c(O)c4c(O)c(c(/C=N/N5CCN(C)CC5)c(O)c4c3C2=O)NC(=O)/C(C)=C\C=C\[C@H](C)[C@H](O)[C@@H](C)[C@@H](O)[C@@H](C)[C@H](OC(C)=O)[C@@H]1C` [RIFAMPIN] yielded an Activity [38] of 2 µg/mL, an Activity [39] of over 64 µg/mL and an Activity [40] of 2 µg/mL.
